Experiments:
Candida albicans [1] = experiment: Fungicidal activity against fluconazole-resistant Candida albicans 56214 after 96 hrs; type: functional; settings: Candida albicans, 56214, 96 h; read-out: MFC99.9
Method in brief: (§1)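 After the 48 h, 28 °C broth microdilution in MOPS-buffered RPMI 1640 (inoculum (0.5−1) × 10^3 CFU/mL), 50 μL from each well was plated on YM agar for a further 48 h at 28 °C. MFC is the lowest concentration killing at least 99.9% of cells. Triplicate, three biological replicates.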

Candida albicans [2] = experiment: Fungicidal activity against Candida albicans SP3903 after 96 hrs; type: functional; settings: SP3903, 96 h, read-out: MFC99.9; method in brief: as §1
Erythrocyte = experiment: Hemolytic activity in human RBC after 1 hr; type: ADME, cell-based
Method in brief: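 Fresh human erythrocytes, diluted 10-fold in PBS pH 7.4, were mixed with equal volumes of peptide and held 1 h at 37 °C. After centrifugation at 1000g, supernatant hemoglobin was read at 576 nm. PBS set 0% and 0.1% Triton X-100 set 100% lysis. MHC is the concentration causing 10% hemolysis. At least three experiments were run, each in technical triplicate.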

Candida albicans [3] = experiment: Fungicidal activity against Candida albicans SP3876 after 96 hrs; type: functional; settings: SP3876, 96 h, read-out: MFC99.9; method in brief: as §1
Salmonella typhimurium [4] = experiment: Antibacterial activity against Salmonella typhimurium ATCC 14028 after 24 hrs; type: functional, Salmonella enterica subsp. enterica serovar Typhimurium; settings: Salmonella enterica, ATCC 14028, 24 h
Method in brief: (§2)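 Broth microdilution. Mid-log bacteria in MHB at a final (0.5−1) × 10^5 CFU/mL were mixed with equal volumes of peptide serially diluted in 0.2% BSA. Plates were incubated 24 h at 37 °C and read at A492. MIC is the lowest concentration inhibiting 95% of growth. Each test was repeated at least 3 times.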

[5] = system: Staphylococcus epidermidis; experiment: Bactericidal activity against Staphylococcus epidermidis ATCC 12228; type: functional; settings: read-out: MBC99.9
Method in brief: (§3)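 Wells from the 24 h, 37 °C MHB microdilution plates (bacteria at a final (0.5−1) × 10^5 CFU/mL; peptide diluted in 0.2% BSA) were plated on agar and incubated overnight. MBC is the lowest concentration killing >99.9% of cells. Each test was reproduced at least 3 times.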

[6] = Cytotoxicity against HEK293T cells assessed as cell viability at 2 to 64 uM after 24 hrs by MTT assay relative to control; type: cell-based, HEK-293T; settings: human, read-out: Activity
Method in brief: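 MTT viability assay. RAW264.7 or HEK293T cells at (1.0−2.0) × 10^5 per well were exposed to a peptide concentration series for 24 h at 37 °C in 5% CO2. MTT was then added at 0.5 mg/mL final for 4 h; formazan was dissolved in DMSO and read at 570 nm. Results average three independent trials.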

Candida albicans [7] = experiment: Antifungal activity against Candida albicans cgmcc 2.2086 in presence of KCl by broth dilution method; type: functional
Candida albicans [8] = experiment: Antifungal activity against fluconazole-resistant Candida albicans 56214 after 48 hrs by broth microdilution method; type: functional; settings: Candida albicans, 56214, 48 h
Method in brief: (§4)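 Modified CLSI M27-A2 broth microdilution. Yeast at (0.5−1) × 10^3 CFU/mL in MOPS-buffered RPMI 1640 was mixed 1:1 with peptide serially diluted in 0.2% BSA and incubated 48 h at 28 °C. Absorbance was read at 492 nm; MIC is the lowest concentration inhibiting 95% of growth. Triplicate, three biological replicates.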

Escherichia coli [9] = experiment: Antibacterial activity against Escherichia coli ATCC 25922 after 18 hrs in presence of FeCl3 by broth dilution method; type: functional; settings: ATCC 25922, 18 h
Candida albicans [10] = experiment: Fungicidal activity against Candida albicans 58288 after 96 hrs; type: functional; settings: Candida albicans, 58288, 96 h; read-out: MFC99.9; method in brief: as §1
Escherichia coli [11] = experiment: Bactericidal activity against Escherichia coli ATCC 25922; type: functional; settings: read-out: MBC99.9; method in brief: as §3
Candida albicans [12] = experiment: Antifungal activity against Candida albicans cgmcc 2.2086 in presence of FeCl3 by broth dilution method; type: functional
Candida parapsilosis [13] = experiment: Fungicidal activity against Candida parapsilosis cgmcc 2.3989 after 96 hrs; type: functional; settings: Lodderomyces parapsilosis, cgmcc 2.3989, 96 h; read-out: MFC99.9
Method in brief: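 Wells from the 48 h, 28 °C RPMI 1640/MOPS microdilution plates were plated on YM agar and incubated a further 48 h at 28 °C. MFC is the lowest concentration killing at least 99.9% of cells. Run in triplicate with three biological replicates.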

Candida albicans [14] = experiment: Antifungal activity against Candida albicans cgmcc 2.2086 in presence of ZnCl2 by broth dilution method; type: functional
Candida albicans [15] = experiment: Fungicidal activity against fluconazole-resistant Candida albicans 17546 after 96 hrs; type: functional; settings: Candida albicans, 17546, 96 h; read-out: MFC99.9; method in brief: as §1
[16] = Bactericidal activity against Salmonella pullorum ATCC 7913; type: functional, Salmonella enterica subsp. enterica serovar Pullorum; settings: Salmonella enterica, read-out: MBC99.9; method in brief: as §3
Candida albicans [17] = experiment: Fungicidal activity against Candida albicans SP3902 after 96 hrs; type: functional; settings: SP3902, 96 h, read-out: MFC99.9; method in brief: as §1
Candida albicans [18] = experiment: Antifungal activity against Candida albicans SP3902 after 48 hrs by broth microdilution method; type: functional; settings: SP3902, 48 h; method in brief: as §4
Escherichia coli [19] = experiment: Bactericidal activity against Escherichia coli 1005; type: functional; settings: read-out: MBC99.9; method in brief: as §3
Candida albicans [20] = experiment: Antifungal activity against Candida albicans cgmcc 2.2086 in presence of NaCl by broth dilution method; type: functional
Candida parapsilosis [21] = experiment: Antifungal activity against Candida parapsilosis cgmcc 2.3989 after 48 hrs by broth microdilution method; type: functional; settings: Lodderomyces parapsilosis, cgmcc 2.3989, 48 h
Method in brief: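 Modified CLSI M27-A2 broth microdilution. Yeast were suspended in MOPS-buffered RPMI 1640 at a final (0.5−1) × 10^3 CFU/mL and mixed 1:1 with peptide serially diluted in 0.2% BSA. Plates were incubated 48 h at 28 °C and read at A492. MIC is the lowest concentration giving 95% inhibition. Run in triplicate with three biological replicates.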

Candida albicans [22] = experiment: Antifungal activity against Candida albicans 14936 after 48 hrs by broth microdilution method; type: functional; settings: Candida albicans, 14936, 48 h; method in brief: as §4
Staphylococcus aureus [23] = experiment: Antibacterial activity against Staphylococcus aureus ATCC 29213 after 24 hrs; type: functional; settings: ATCC 29213, 24 h
Method in brief: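 Modified NCCLS broth microdilution. Mid-log bacteria at (0.5−1) × 10^5 CFU/mL in MHB were mixed 1:1 with peptide serially diluted in 0.2% BSA and incubated 24 h at 37 °C. Absorbance was read at 492 nm; MIC is the lowest concentration inhibiting 95% of growth. At least 3 repeats.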

Escherichia coli [24] = experiment: Antibacterial activity against Escherichia coli 1005 after 24 hrs; type: functional; settings: Escherichia coli, 1005, 24 h; method in brief: as §2
Escherichia coli [25] = experiment: Antibacterial activity against Escherichia coli ATCC 25922 after 18 hrs in presence of CaCl2 by broth dilution method; type: functional; settings: ATCC 25922, 18 h
Staphylococcus aureus [26] = experiment: Bactericidal activity against Staphylococcus aureus ATCC 29213; type: functional; settings: read-out: MBC99.9; method in brief: as §3
Candida albicans [27] = experiment: Antifungal activity against Candida albicans cgmcc 2.2086 in presence of CaCl2 by broth dilution method; type: functional
Escherichia coli [28] = experiment: Antibacterial activity against Escherichia coli ATCC 25922 after 18 hrs in presence of NaCl by broth dilution method; type: functional; settings: ATCC 25922, 18 h
Candida albicans [29] = experiment: Antifungal activity against Candida albicans cgmcc 2.2086 in presence of NH4Cl by broth dilution method; type: functional
Salmonella typhimurium [30] = experiment: Bactericidal activity against Salmonella typhimurium ATCC 14028; type: functional, Salmonella enterica subsp. enterica serovar Typhimurium; settings: Salmonella enterica, read-out: MBC99.9; method in brief: as §3

Substance	MFC (Candida albicans [1]) [µM]	MFC (Candida albicans [2]) [µM]	HC10 (Erythrocyte) [µM]	MFC (Candida albicans [3]) [µM]	MIC95 (Salmonella typhimurium [4]) [µM]	MBC [5] [µM]	viability at 24 h, up to 64 µM [6] [%]	MIC (Candida albicans [7]) [µM]	MIC95 (Candida albicans [8]) [µM]	MIC (Escherichia coli [9]) [µM]	MFC (Candida albicans [10]) [µM]	MBC (Escherichia coli [11]) [µM]	MIC (Candida albicans [12]) [µM]	MFC (Candida parapsilosis [13]) [µM]	MIC (Candida albicans [14]) [µM]	MFC (Candida albicans [15]) [µM]	MBC [16] [µM]	MFC (Candida albicans [17]) [µM]	MIC95 (Candida albicans [18]) [µM]	MBC (Escherichia coli [19]) [µM]	other results
H-RRLRLLLRLRR-NH2	8	2	> 128	4	4	4	70 to 80	32	4	8	8	4	8	64	8	16	8	4	4	4	MIC (Candida albicans [20]): 64 µM; MIC95 (Candida parapsilosis [21]): 64 µM; MIC95 (Candida albicans [22]): 8 µM; MIC95 (Staphylococcus aureus [23]): 16 µM; MIC95 (Escherichia coli [24]): 4 µM; MIC (Escherichia coli [25]): 4 µM; MBC (Staphylococcus aureus [26]): 16 µM; MIC (Candida albicans [27]): 64 µM; MIC (Escherichia coli [28]): 4 µM; MIC (Candida albicans [29]): 8 µM; MBC (Salmonella typhimurium [30]): 4 µM
H-RRWRWWWRWRR-NH2	8	4	> 128	4	4	8	70 to 80	8	4	4	8	4	4	16	4	4	4	4	4	4	MIC (Candida albicans [20]): 8 µM; MIC95 (Candida parapsilosis [21]): 8 µM; MIC95 (Candida albicans [22]): 8 µM; MIC95 (Staphylococcus aureus [23]): 2 µM; MIC95 (Escherichia coli [24]): 4 µM; MIC (Escherichia coli [25]): 8 µM; MBC (Staphylococcus aureus [26]): 4 µM; MIC (Candida albicans [27]): 8 µM; MIC (Escherichia coli [28]): 4 µM; MIC (Candida albicans [29]): 4 µM; MBC (Salmonella typhimurium [30]): 8 µM
H-RWRWWWRWR-NH2	8	8	> 128	4	4	8	70 to 80	16	4	4	8	4	8	32	8	2	8	16	8	4	MIC (Candida albicans [20]): 16 µM; MIC95 (Candida parapsilosis [21]): 16 µM; MIC95 (Candida albicans [22]): 8 µM; MIC95 (Staphylococcus aureus [23]): 4 µM; MIC95 (Escherichia coli [24]): 2 µM; MIC (Escherichia coli [25]): 4 µM; MBC (Staphylococcus aureus [26]): 16 µM; MIC (Candida albicans [27]): 32 µM; MIC (Escherichia coli [28]): 4 µM; MIC (Candida albicans [29]): 8 µM; MBC (Salmonella typhimurium [30]): 4 µM

Source: ChEMBL document CHEMBL4177755, “Combating Drug-Resistant Fungi with Novel Imperfectly Amphipathic Palindromic Peptides” (J Med Chem, 2018)
